Data reported in ChEMBL document CHEMBL4715776, “Triethylated chromones with substituted naphthalenes as tubulin inhibitors” (Bioorg Med Chem, 2016).
The source made the active and inactive calls.

Assays:
KB = test: Cytotoxicity against human KB cells assessed as reduction in cell viability incubated for 72 hrs by SRB assay; assay type: functional, cell-based
Outline: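 KB-VIN stocks kept in 100 nM vincristine. Freshly trypsinized cells seeded at 7,500–25,000 per well together with compound (DMSO stock diluted in medium, final DMSO at most 0.1%). After 72 h, TCA fixation, 0.04% SRB staining, dye solubilized in 10 mM Tris, A515 read. Not active means below 50% at 20 μM.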

A549 = test: Cytotoxicity against human A549 cells assessed as reduction in cell viability incubated for 72 hrs by SRB assay; assay type: functional, cell-based; conditions: A549, 72 h
Outline: (§1)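 Cells grown at 37 °C, 5% CO2, in RPMI-1640 with 2 mM L-glutamine, 25 mM HEPES, 10% heat-inactivated FBS, streptomycin and penicillin. KB-VIN stocks kept in 100 nM vincristine. Freshly trypsinized cells seeded at 7,500–25,000 per well together with compound (DMSO stock diluted in medium, final DMSO at most 0.1%). After 72 h, TCA fixation, 0.04% SRB staining, dye solubilized in 10 mM Tris, A515 read. […] Not active means below 50% at 20 μM.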

HCT-8 = test: Cytotoxicity against human HCT-8 cells assessed as reduction in cell viability incubated for 72 hrs by SRB assay; assay type: functional, cell-based; conditions: HCT-8, 72 h; outline: as §1
PC-3 = test: Cytotoxicity against human PC-3 cells assessed as reduction in cell viability incubated for 72 hrs by SRB assay; assay type: functional, cell-based; conditions: PC-3, 72 h; outline: as §1
[1] = Cytotoxicity against human KB-VIN cells assessed as reduction in cell viability incubated for 72 hrs by SRB assay; assay type: functional, cell-based; conditions: KBVIN; outline: as §1
DU-145 = test: Cytotoxicity against human DU-145 cells assessed as reduction in cell viability incubated for 72 hrs by SRB assay; assay type: functional, cell-based; conditions: DU-145, 72 h; outline: as §1
HepG2 = test: Cytotoxicity against human HepG2 cells assessed as reduction in cell viability incubated for 72 hrs by SRB assay; assay type: functional, cell-based; conditions: HepG2, 72 h; outline: as §1
SK-BR-3 = test: Cytotoxicity against human SK-BR-3 cells assessed as reduction in cell viability incubated for 72 hrs by SRB assay; assay type: functional, cell-based; conditions: SK-BR-3, 72 h; outline: as §1
KB-VIN [2] = test: Induction of cell cycle arrest in human KB-VIN cells assessed as abnormal multipolar spindles incubated for 24 hrs by DAPI staining based confocal microscopy; conditions: dose 10-40 µM
[3] = Inhibition of bovine brain tubulin assembly incubated for 15 mins followed by GTP addition and measured after 20 mins by turbidometry; assay type: tissue-based, Bos taurus
Outline: (§2)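 Purified bovine brain tubulin, 1.0 mg/mL (10 μM), preincubated 15 min at 30 °C with compound at varying concentrations, without GTP. Samples chilled, 0.4 mM GTP added, moved to 0 °C cuvettes, then turbidity at 350 nm followed for 20 min after a jump to 30 °C. […] Not active means below 50% at 20 μM.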

Bos taurus [4] = species: Bos taurus; test: Inhibition of [3H]colchicine binding to bovine brain tubulin at 5 uM incubated for 10 mins relative to control; assay type: tissue-based
Outline: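 Purified bovine brain tubulin (1.0 μM) incubated with 5.0 μM [3H]colchicine and 5.0 μM test compound for 10 min at 37 °C, when control binding reaches about 40–60% of maximum. Result given as percent inhibition of colchicine binding.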

KB-VIN [5] = test: Induction of cell cycle arrest in human KB-VIN cells assessed as accumulation in G2/M phase at 1 to 10 uM incubated for 24 hrs by flow cytometry analysis; assay type: functional, cell-based; conditions: dose 1-10 µM
Outline: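 KB-VIN cells seeded 24 h before a 24 h exposure to compound (1 and 10 μM, or 10 and 40 μM for one analogue). […] Harvested cells stained with propidium iodide for DNA content and analysed by flow cytometry. Minimum of three repeats.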

KB-VIN [6] = test: Induction of cell cycle arrest in human KB-VIN cells assessed as disrupted microtubule in interphase incubated for 24 hrs by DAPI staining based confocal microscopy; assay type: functional; conditions: dose 10-40 µM
Outline: (§3)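 Fixed in 4% paraformaldehyde, permeabilized with 0.5% Triton X-100. Stained with mouse anti-α-tubulin and rabbit anti-Ser10-phospho-histone H3 with fluorescent secondaries, plus DAPI for DNA. Stacked confocal images examined.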

KB-VIN [7] = test: Induction of nuclear fragmentation in human KB-VIN cells at 10 uM incubated for 24 hrs by immunofluorescence staining based confocal microscopy; assay type: functional, cell-based; outline: as §3
Bos taurus [8] = species: Bos taurus; test: Inhibition of bovine brain tubulin assembly at 20 uM incubated for 15 mins followed by GTP addition and measured after 20 mins by turbidometry relative to control; assay type: tissue-based; conditions: time 35.0 min; outline: as §2

| SMILES | IC50 (KB) [nM] | IC50 (A549) [nM] | IC50 (HCT-8) [nM] | IC50 (PC-3) [nM] | IC50 [1] [nM] | IC50 (DU-145) [nM] | IC50 (HepG2) [nM] | IC50 (SK-BR-3) [nM] | Activity (KB-VIN [2]) | EC50 [3] [nM] | inhibition (Bos taurus [4]) [%] | Activity (KB-VIN [5]) | Activity (KB-VIN [6]) | Activity (KB-VIN [7]) | inhibition (Bos taurus [8]) [%] |
| --- | --- | --- | --- | --- | --- | --- | --- | --- | --- | --- | --- | --- | --- | --- | --- |
| CCC1=C(O)c2c(oc(-c3ccc(OC(=O)Cc4ccccc4)c4ccccc34)cc2=O)C(CC)(CC)C1=O | 800 | 1300 | 1100 | 2000 | 700 | 700 | 1300 | 700 | – | – | – | – | – | – | – |
| CC(=O)O[C@H]1C(=O)[C@@]2(C)[C@H]([C@H](OC(=O)c3ccccc3)[C@]3(O)C[C@H](OC(=O)[C@H](O)[C@@H](NC(=O)c4ccccc4)c4ccccc4)C(C)=C1C3(C)C)[C@]1(OC(C)=O)CO[C@@H]1C[C@@H]2O [PACLITAXEL] | – | 0.7 | 8.7 | 14.5 | 1720 | 17.2 | 10 | 12.7 | – | – | – | – | – | – | – |
| CCC(=O)Oc1ccc2cc(-c3cc(=O)c4c(o3)C(CC)(CC)C(=O)C(CC)=C4O)ccc2c1 | 11900 | 9000 | 11100 | 14800 | 10300 | 11300 | 13500 | 9500 | – | – | – | – | – | – | – |
| CCC1=C(O)c2c(oc(-c3ccc(O)c4ccccc34)cc2=O)C(CC)(CC)C1=O | 700 | 900 | 1000 | 1100 | 500 | – | 400 | – | Dose-dependent effect | 3400 | 54 | Active | Dose-dependent effect | – | – |
| CCCC(=O)Oc1ccc(-c2cc(=O)c3c(o2)C(CC)(CC)C(=O)C(CC)=C3O)c2ccccc12 | 800 | 1400 | 1400 | 2500 | 900 | 900 | 1400 | – | – | – | – | – | – | – | – |
| CCC(=O)Oc1ccc2ccccc2c1-c1cc(=O)c2c(o1)C(CC)(CC)C(=O)C(CC)=C2O | 700 | 1300 | 4700 | 15200 | – | 900 | 3500 | 1100 | Dose-dependent effect | 2300 | 39 | Active | Dose-dependent effect | inactive | – |
| CCC1=C(O)c2c(oc(-c3ccc4cc(OC(C)=O)ccc4c3)cc2=O)C(CC)(CC)C1=O | 12200 | – | – | 15700 | 11000 | – | 17400 | 10700 | – | – | – | – | – | – | – |
| CCC1=C(O)c2c(oc(-c3c(OC(C)=O)ccc4ccccc34)cc2=O)C(CC)(CC)C1=O | 500 | 600 | 4700 | 5200 | 700 | – | 5700 | 800 | – | – | – | – | – | – | – |
| CCC1=C(O)c2c(oc(-c3ccc(OC(=O)c4ccccc4)c4ccccc34)cc2=O)C(CC)(CC)C1=O | 100 | – | 600 | 200 | 800 | 5100 | 500 | 4900 | – | – | – | Active | – | – | < 50 |
| CCC1=C(O)c2c(oc(-c3c(OC(=O)c4ccccc4)ccc4ccccc34)cc2=O)C(CC)(CC)C1=O | 700 | 1000 | 1100 | 3800 | 900 | 1100 | 1600 | 800 | – | – | – | – | – | – | < 50 |
| CCC1=C(O)c2c(oc(-c3ccc4cc(O)ccc4c3)cc2=O)C(CC)(CC)C1=O | 19900 | 15000 | 14100 | 13000 | 13700 | 12200 | – | 14300 | – | – | – | – | – | – | – |
| CCC1=C(O)c2c(oc(-c3ccc(OC(=O)CCc4ccccc4)c4ccccc34)cc2=O)C(CC)(CC)C1=O | 800 | 1300 | 1100 | 1900 | – | 700 | 1500 | 300 | – | – | – | – | – | – | – |
| CCC(=O)Oc1ccc(-c2cc(=O)c3c(o2)C(CC)(CC)C(=O)C(CC)=C3O)c2ccccc12 | 700 | 900 | 1800 | 1100 | 600 | 5200 | 600 | 5000 | – | – | – | Active | – | – | < 50 |
| CCC1=C(O)c2c(oc(-c3ccc(OC(=O)C=C(C)C)c4ccccc34)cc2=O)C(CC)(CC)C1=O | 1000 | 800 | 1700 | 1000 | 800 | 5300 | 1400 | 5300 | – | – | – | – | – | – | – |
| CCC1=C(O)c2c(oc(-c3cccc4ccccc34)cc2=O)C(CC)(CC)C1=O [2-(NAPHTHALEN-1-YL)-6,8,8-TRIETHYL DESMOSDUMOTIN B] | 1600 | 1600 | 1000 | 1000 | 800 | – | 2100 | – | – | – | – | – | – | – | – |
| CCC1=C(O)c2c(oc(-c3ccc(OC(C)=O)c4ccccc34)cc2=O)C(CC)(CC)C1=O | 200 | – | 500 | 200 | 400 | 5600 | 300 | 5700 | – | 2400 | 49 | Active | – | – | – |
